Tests used:
Homo sapiens = species on record: Homo sapiens; assay: Selectivity index, ratio of IC50 for human recombinant CYP11B1 to IC50 for human recombinant CYP11B2
How it was run: (§1)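 Recombinant human CYP11B2 or CYP11B1. Substrate and product steroids both monitored by HPLC-MS. Selectivity taken as CYP11B1 IC50 / CYP11B2 IC50.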

[1] = target: T1, Cytochrome P450 11B1, mitochondrial (Homo sapiens, UniProt P15538); assay: Inhibition of human recombinant CYP11B1 using deoxycortisol as substrate incubated for 60 mins by cell-based HPLC analysis; assay type: ADME; how it was run: as §1
T1 sequence (P15538 whole entry): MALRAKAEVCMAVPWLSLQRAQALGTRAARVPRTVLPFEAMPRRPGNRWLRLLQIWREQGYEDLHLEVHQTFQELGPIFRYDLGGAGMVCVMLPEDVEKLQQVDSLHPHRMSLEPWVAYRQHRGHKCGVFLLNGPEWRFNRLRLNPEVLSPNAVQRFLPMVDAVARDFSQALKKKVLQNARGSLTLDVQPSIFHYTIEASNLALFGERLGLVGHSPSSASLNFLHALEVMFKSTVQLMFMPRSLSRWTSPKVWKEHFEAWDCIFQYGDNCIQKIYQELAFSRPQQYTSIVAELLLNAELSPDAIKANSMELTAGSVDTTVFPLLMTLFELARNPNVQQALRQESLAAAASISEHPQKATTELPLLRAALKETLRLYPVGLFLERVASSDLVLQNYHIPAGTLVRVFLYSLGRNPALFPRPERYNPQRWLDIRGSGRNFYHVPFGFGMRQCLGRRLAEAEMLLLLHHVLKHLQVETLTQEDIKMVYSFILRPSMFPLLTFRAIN

[2] = target: T2, Cytochrome P450 11B2, mitochondrial (Homo sapiens, UniProt P19099); assay: Inhibition of human recombinant CYP11B2 using deoxycorticosterone as substrate incubated for 90 mins by cell-based HPLC analysis; how it was run: as §1
T2 sequence (P19099 whole entry): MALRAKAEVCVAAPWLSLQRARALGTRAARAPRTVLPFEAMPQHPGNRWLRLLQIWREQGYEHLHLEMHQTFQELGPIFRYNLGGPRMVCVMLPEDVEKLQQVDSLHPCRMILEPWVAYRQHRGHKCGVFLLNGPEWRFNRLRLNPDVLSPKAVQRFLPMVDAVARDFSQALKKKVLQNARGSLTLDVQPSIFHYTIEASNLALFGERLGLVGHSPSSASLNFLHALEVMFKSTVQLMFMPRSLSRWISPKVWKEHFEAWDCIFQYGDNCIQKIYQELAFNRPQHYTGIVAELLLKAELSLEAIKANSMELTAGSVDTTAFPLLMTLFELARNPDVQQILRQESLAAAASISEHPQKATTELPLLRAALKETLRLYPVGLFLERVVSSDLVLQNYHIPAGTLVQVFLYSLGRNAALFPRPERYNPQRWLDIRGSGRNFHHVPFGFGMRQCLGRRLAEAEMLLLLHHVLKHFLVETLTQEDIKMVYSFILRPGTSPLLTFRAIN

[3] = Stability in cynomolgus monkey liver microsomes assessed as parent compound remaining at 1 uM measured after 65 mins by LC/MS-MS analysis; assay type: ADME, Macaca fascicularis, Microsome; settings: read-out: Stability
How it was run: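 Parent compound percentage remaining after 65 min incubation with cynomolgus monkey liver microsomes.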

[4] = Tmax in cynomolgus monkey at 1 mg/kg, po measured after 24 or 72 hrs; assay type: ADME, organism-based, Macaca fascicularis; settings: in vivo
How it was run: (§2)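 Male cynomolgus monkeys dosed orally at 1 mg/kg in 0.5% CMC, 0.1% Tween-80, 1% DMSO. Plasma drug concentrations followed out to 24 or 72 h. Cmax, Tmax, AUC0-24 and t1/2 derived from plasma levels.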

[5] = AUC (0 to 24 hrs) in cynomolgus monkey at 1 mg/kg, po measured after 24 or 72 hrs; assay type: ADME, organism-based, Macaca fascicularis; parameters: time < 24 hr, dose 1 mg/kg, route oral; settings: in vivo; how it was run: as §2
[6] = Half life in cynomolgus monkey at 1 mg/kg, po measured after 24 or 72 hrs; assay type: ADME, organism-based, Macaca fascicularis; settings: in vivo; how it was run: as §2
[7] = Cmax in cynomolgus monkey at 1 mg/kg, po measured after 24 or 72 hrs; assay type: ADME, organism-based, Macaca fascicularis; parameters: dose 1 mg/kg, route oral; settings: in vivo; how it was run: as §2

Row | Ratio IC50 (Homo sapiens) | IC50 [1] [nM] | IC50 [2] [nM] | remaining at 65 min, 1 µM [3] [%] | Tmax [4] [h] | AUC(0-t) at 24 h [5] [µM·h] | half-life [6] [h] | Cmax [7] [nM] | Compound
1 | > 24 | > 10000 | 412 |  |  |  |  |  | Fc1ccc2nc(-c3cccnn3)n(C3CC3)c2c1
2 |  | > 10000 | > 10000 |  |  |  |  |  | Fc1ccc2nc(-c3cnco3)n(C3CC3)c2c1
3 | 8.5 | 9070 | 1060 |  |  |  |  |  | Fc1ccc2nc(-n3ccnn3)n(C3CC3)c2c1
4 | 416 | 3330 | 8 | 78 |  |  |  |  | CCc1ncncc1-c1nc2cc(F)c(F)cc2n1C1CC1
5 | 135 | 3930 | 29 | 101 | 2 | 32.2 | 7.5 | 2880 | N#Cc1ccc2nc(-c3cncnc3C(F)F)n(C3CC3)c2n1
6 | 244 |  |  | 72 | 0.5 | 3 | 4.2 | 1260 | Cc1ncncc1-c1nc2cc(F)c(F)cc2n1C1CC1
7 | 381 | 1910 | 5 | 80 |  |  |  |  | CC(C)c1ncncc1-c1nc2cc(F)c(F)cc2n1C1CC1
8 | 226 | 2030 | 9 | 84 | 2 | 8.3 | 5.4 | 1000 | N#Cc1ccc2nc(-c3cncnc3C(F)F)n(C3CC3)c2c1
9 | 261 | 4170 | 16 | 62 |  |  |  |  | N#Cc1ccc2nc(-c3cncnc3C(F)(F)F)n(C3CC3)c2c1
10 | 114 | 5720 | 50 |  |  |  |  |  | CC(F)(F)c1ncncc1-c1nc2cc(F)c(F)cc2n1C1CC1
11 | 126 | 378 | 3 | 55 |  |  |  |  | Fc1cc2nc(-c3cncnc3NCCC(F)(F)F)n(C3CC3)c2cc1F

Source: ChEMBL document CHEMBL4304781, “Development of Highly Selective Pyrimidine-Based Aldosterone Synthase (CYP11B2) Inhibitors” (ACS Med Chem Lett, 2019)
